# Cl transport mod = KCC2 (human) Cl- transport modulation; KCC2 cells, thallium flux FluoZin-2 fluorescence; B-score of Tl+ flux slope (higher = more flux/activation; lower = inhibition) at 10 µM; 190,000 tested, 2.2% active;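 active = thallium flux slope and its plate-corrected score both differing from the plate sample mean at a set confidence after two filtering rounds, in either direction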;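 note: slope of fluorescence scaled to starting intensity during 10 to 20 s after thallium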
# Diaph act CS = counter-screen for diaphorase-based assays: diaphorase activators and chemical reducers; Diaphorase/resazurin coupled assay, resorufin fluorescence, 16 min; stronger effect = higher value; 1 = vehicle wells, 0 = NADH-free wells; activation factor at 20 µM; 190,000 tested, 0.005% active; AID 1229;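 active = diaphorase activity raised at least twofold by the compound at 20 µM; inactive = activation factor below 2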
#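 Material: Clostridium kluyveri diaphorase, purified enzyme; Quantity: enzyme 0.07 U/mL final; Medium: HEPES pH 7.4 buffer with MgCl2 and Tween 20; Dosing: single compound dose of 20 µM, 1% DMSO final; Schedule: 16 min reaction at room temperature; Measured by: red resorufin fluorescence at 544/590 nm excitation/emission.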
# L major viab = reduces viability of Leishmania major promastigotes. AID 1063. inhibition, % at 10 µM. 200,000 tested, 9% active. resazurin fluorescence viability; in the data active = inhibition above about 50%;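 note: promastigotes grown with compound for 44 hours at 28 °C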
# ROMK mod = human ROMK K+ channel modulation, primary screen. Tet-inducible ROMK, thallium flux fluorescence; actives lie on both sides. AID 1918. 130,000 tested, 2% active. B-score at 10 µM. P48048;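 active = signal ratio slope over the read window, or its plate-corrected B-score, at least 3 SD from the plate mean, either direction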;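 note: B-score of the F/F0 ratio slope over 7 to 12 s after thallium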
# Target sequence (P48048 whole entry, looked up): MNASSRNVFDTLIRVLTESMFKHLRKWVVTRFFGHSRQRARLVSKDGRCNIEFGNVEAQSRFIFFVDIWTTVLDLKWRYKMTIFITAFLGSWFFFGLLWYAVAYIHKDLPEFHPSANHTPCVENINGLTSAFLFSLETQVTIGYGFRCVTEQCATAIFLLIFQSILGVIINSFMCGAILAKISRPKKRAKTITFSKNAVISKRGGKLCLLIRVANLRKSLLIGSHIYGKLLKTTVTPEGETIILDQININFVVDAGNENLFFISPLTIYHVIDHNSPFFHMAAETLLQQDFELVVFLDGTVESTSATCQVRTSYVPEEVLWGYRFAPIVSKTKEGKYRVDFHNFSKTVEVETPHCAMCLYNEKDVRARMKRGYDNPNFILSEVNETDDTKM
# Diaphorase inh = diaphorase inhibition or chemical oxidation counter-screen; diaphorase resazurin-to-resorufin fluorescence, NADH, 16 min; bacterial (C. kluyveri) enzyme, not human; inhibition, % at 20 µM; 190,000 tested, 0.69% active; AID 1217;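 active = primary screen inhibition at 20 µM above a set limit, cut at about 50% in these data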;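 note: plate controls were DMSO with full reaction for no effect and wells lacking NADH for full effect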
#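 controls = No-NADH positive control and DMSO neutral control | system = Clostridium kluyveri diaphorase enzyme | timing = reaction incubation of 16 min at room temperature | signal = resorufin fluorescence 544/590 nm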
# WT yeast gro inh = growth inhibition of WT yeast, mitochondrial fusion screen | mitochondrial fusion phenotypic screen, WT strain | inhibition, % at 10 µM | 190,000 tested, 2.1% active; in the data active = inhibition above about 58%; tested in S. cerevisiae
# Numbers without * were called inactive; x = no result shown. Shown are actives, neighbours in structure and some others; about 12% of the full set was active somewhere.
SMILES,Cl transport mod,Diaph act CS,L major viab,ROMK mod,Diaphorase inh,WT yeast gro inh
CCCCCCn1c(COc2ccccc2F)nnc1SCC(=O)N1c2ccccc2NC(=O)C1(C)C,-0.82,0.8,55*,x,20,-12
Oc1ccc(N2CCN(c3ncnc4sc(-c5ccccc5)cc34)CC2)cc1,-0.16,0.7,62*,0.78,33,43
COc1cc(NC(=O)CSCC(=O)Nc2cc(OC)cc(OC)c2)cc(OC)c1,0.45,x,x,x,x,x
O=C(Nc1ccccc1N1CCOCC1)c1cc(F)cc(F)c1,1.1,0.8,7,-0.12,17,74*
COc1ccccc1N1CCN(c2nnc(-c3ccc(F)cc3)c3ccccc23)CC1,0.098,0.9,7,x,11,29
O=C(/C=C(\c1ccc(Cl)cc1)n1cncn1)c1ccc(Cl)cc1,1,1,74*,x,4,-5
Cc1ccc(O)c(N=NC2=C(O)CC(C)(C)CC2=O)c1,1.1,0.8,99*,-1.1,25,-5
C=CCn1c(=S)[nH]c2ccc(Br)cc2c1=O,52*,0.8,2,x,19,-14
Cc1ccc2nc(-c3ccccn3)c(NC3CCCC3)n2c1,-1.5,1.1,100*,x,-6,74*
S=C(NC1CCCCC1)N1CCN(c2ccccn2)CC1,-0.34,0.9,3,-1.7,10,-19
O=c1cc(O)c2c(=O)n(-c3ccccc3)c3c(c2o1)CCCCC3,-0.69,0.9,1,-0.35,12,-12
NS(=O)(=O)c1ccc(NC(=O)Cc2c(F)cccc2Cl)cc1,1.4,0.9,-5,x,11,-16
FC(F)(F)c1ccccc1NC(=S)Nc1cccc(Cl)c1,2.7,0.8,8,-0.8,19,42
Nc1c([N+](=O)[O-])c(=O)oc2ccccc12,0.78,0.8,-6,0.0046,21,-14
O=C1CC(N2CCN(C/C=C/c3ccccc3)CC2)C(=O)N1Cc1cccs1 (stereo not drawn),x,0.9,89*,x,9,8
COc1ccc(OC)c(N(CC(=O)N2CCC(C)CC2)S(=O)(=O)c2ccc(OC)c(OC)c2)c1,0.84,0.8,2,x,23,-7
COc1ccccc1Cn1c(C(C)C)nc2ccccc21,-1.1,x,x,x,x,x
O=C(C1CCN(C2CCN(C/C=C/c3ccccc3)CC2)CC1)N1CCOCC1,x,1,59*,-0.65,3,-4
O=C(/C=C/c1ccc(N2CCCCC2)c([N+](=O)[O-])c1)c1ccc(O)cc1,-0.58,0.7,100*,0.35,25,91*
COc1ccc(OCC(O)CNC(=O)c2ccccc2)cc1 (stereo not drawn),-0.78,x,x,x,x,x
CCOC(=O)C1(CCOc2ccccc2)CCN(Cc2ccc(-n3cccn3)cc2)CC1,0.037,0.8,90*,-1.3,16,14
CN(Cc1ccccc1)CC(O)COc1ccc(CNCc2cccnc2)cc1 (stereo not drawn),x,1.2,81*,0.032,-21,2
Cc1cc(NC(=O)CN2CCN(C/C=C/c3ccccc3)CC2)c([N+](=O)[O-])cc1C,0.67,0.9,85*,-0.37,8,9
CC1CCc2ccc(F)cc2N1S(=O)(=O)c1cccs1 (stereo not drawn),0.035,0.9,96*,x,14,6
c1ccc(CNc2nc(-c3cccs3)nc3ccccc23)nc1,-1.3,0.8,78*,-2.6,17,-4
SMILES,Cl transport mod,Diaph act CS,L major viab,ROMK mod,Diaphorase inh,WT yeast gro inh
CCC(=O)Nc1ccc(C(=O)NCCCn2ccnc2)cc1,0.85,1,-1,0.7,-1,-22
COc1ccc(-n2ncc(S(=O)(=O)c3ccccc3)c2-c2ccc(Cl)cc2)cc1,x,0.7,99*,x,26,53
CCCC(=O)Nc1sc(C(=O)Nc2cccc(N)c2)c(C)c1C(=O)OC,-1.8,0.8,0,-0.63,17,10
S=C(Nc1ccc(Cl)cc1)NC1CC2CCC(C1)N2Cc1ccccc1 (stereo not drawn),-0.59,1,100*,-0.58,5,32
C/C(=N/NC(=O)c1ccc(C)nc1)c1ccc2c(c1)CCCC2,0.025,1,2,0.74,-3,9
CCCCCCc1c(O)nc(SCCN(C)C)[nH]c1=O,0.071,x,x,x,x,x
Cc1nc(C(C)N(C)Cc2nc(-c3ccc4c(c3)OCO4)no2)c(C)s1 (stereo not drawn),-2,1.2,4,-0.28,-20,17
CN1C(N)=NC(=O)/C1=C/c1ccccc1F,-0.038,0.9,3,-0.18,14,-4
Cc1ccc([N+](=O)[O-])c(NC2OC(CO)C(O)C2O)c1 (stereo not drawn),-0.24,1,-9,0.95,-2,7
Cc1nc2ccc(-c3nc4cc(N)ccc4o3)cc2[nH]1,0.2,0.9,53*,x,7,5
COc1ccc(S(=O)(=O)NC(CC(=O)N2CCc3ccccc32)c2ccco2)cc1 (stereo not drawn),-2.2,0.9,76*,x,7,15
COc1ccc(NCC(=O)n2c(C)c(C)c3ccccc32)cc1,0.26,0.9,-4,1.8,9,-3
O=C(COc1ccc(Cl)cc1Cl)NNC(=S)NCc1ccco1,3.7,0.9,0,-1.7,14,76*
O=C(CSc1ncn[nH]1)Nc1c(F)cc(F)cc1Br,x,1,-1,x,0,-23
C=CCc1ccc(OCCCN2CCCC(C)C2)c(OC)c1 (stereo not drawn),x,0.9,100*,-0.018,9,0
CCc1ccc2ncc(S(=O)(=O)c3ccc(C)c(C)c3)c(N3CCCC3)c2c1,0.78,0.7,30,x,32,72*
COc1cccc(C2CC(c3cccc(Br)c3)n3nc(N)nc3N2)c1 (stereo not drawn),1.6,0.8,75*,x,21,9
COc1cccc(CC(Cc2nc3ccccc3[nH]2)c2nc3ccccc3[nH]2)c1 (stereo not drawn),-0.47,0.9,69*,-1.1,11,-3
O=C(CCCCCn1c(=S)[nH]c2cc3c(cc2c1=O)OCO3)N1CCN(C(=O)c2ccco2)CC1,-1.7,0.8,1,x,18,69*
COc1ccccc1CNc1cc(CSc2ccc(Cl)cc2)nc(C)n1,x,0.8,57*,-1.2,20,46
CC(C)S(=O)(=O)c1csc(NC(=O)Nc2cccc([N+](=O)[O-])c2)c1Cl,-0.051,x,x,x,x,x
CNC(=S)N1CCN(c2ccc(Cl)c(Cl)c2)CC1,-0.68,0.7,12,-0.055,28,40
Cc1ccc(/C=N/Nc2ccc3ccccc3n2)o1,0.23,1.1,63*,0.72,-6,54
COc1cccc(CNCCO)c1OCc1ccc(Cl)cc1,1.1,0.9,6,-0.068,8,10
